From ChEMBL document CHEMBL5724801, “EUbOPEN Chemogenomics Library - Multiplex” (2024)
Several values for one entry are separate records, joined by “and”; a condition that tells them apart may be missing. Equal entries are not always repeated.

Key:
Format in all cases: toxicity, cell-based
HEK-293T = assay: Multiplex assay against HEK293T; details: human
How it was run: (§1)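 Cells were classed with CellPathfinder machine-learning gating, first as Hoechst high-intensity objects or normal cells, then (normal cells) as healthy, pyknosed or fragmented nuclei, and finally (pyknosed cells) as mitotic or apoptotic. Staining of live cells at seeding used Hoechst33342, BioTracker Green Microtubule Cytoskeleton Dye, MitoTracker Red and Annexin V Alexa Fluor 680, with imaging on a CQ1 microscope at 37°C and 5% CO2 after compound addition. Tubulin, mitochondrial-mass and membrane-permeability phenotypes are per cents of healthy-nucleus cells.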

U2OS = assay: Multiplex assay against U2OS; details: human; how it was run: as §1
Fibroblast = assay: Multiplex assay against human fibroblast; how it was run: as §1
[1] = 12 h, 1 µM, compound concentration 1 uM
[2] = 12 h, 10 µM, compound concentration 10 uM
[3] = 24 h, 1 µM, compound concentration 1 uM
[4] = 24 h, 10 µM, compound concentration 10 uM
[5] = 48 h, 1 µM, compound concentration 1 uM
[6] = 48 h, 10 µM, compound concentration 10 uM

## O=c1nc2[nH]c3ccccc3nc-2c(=O)[nH]1 [ALLOXAZINE]
HEK-293T; [1]
  Population Apoptotic (%): 27% and 44%
  Population Fragmented Nuclei (%): 8% and 4%
  Population Healthy Nuclei (%): 77% and 79%
  Population Hoechst High Intensity Objects (%): 8% and 7%
  Population Membrane Permeable-Phenotype (%): 0%
  Population Mitochondria Different-Phenotype (%): 44% and 66%
  Population Mitotic Cells (%): 72% and 55%
  Population Normal (%): 91% and 92%
  Population Pyknosed Nuclei (%): 13% and 15%
  Population Tubulin-Different-Phenotype (%): 33% and 25%
  Total Cell Count: 377 and 345
HEK-293T; [2]
  Population Apoptotic (%): 40% and 60%
  Population Fragmented Nuclei (%): 10% and 8%
  Population Healthy Nuclei (%): 71% and 70%
  Population Hoechst High Intensity Objects (%): 5% and 15%
  Population Membrane Permeable-Phenotype (%): 0%
  Population Mitochondria Different-Phenotype (%): 53% and 67%
  Population Mitotic Cells (%): 59% and 40%
  Population Normal (%): 94% and 84%
  Population Pyknosed Nuclei (%): 18% and 20%
  Population Tubulin-Different-Phenotype (%): 31% and 20%
  Total Cell Count: 362 and 323
HEK-293T; [3]
  Population Apoptotic (%): 22% and 33%
  Population Fragmented Nuclei (%): 10% and 7%
  Population Healthy Nuclei (%): 76% and 83%
  Population Hoechst High Intensity Objects (%): 4% and 7%
  Population Membrane Permeable-Phenotype (%): 0%
  Population Mitochondria Different-Phenotype (%): 24% and 41%
  Population Mitotic Cells (%): 77% and 66%
  Population Normal (%): 95% and 92%
  Population Pyknosed Nuclei (%): 12% and 8%
  Population Tubulin-Different-Phenotype (%): 19% and 12%
  Total Cell Count: 504 and 391
HEK-293T; [4]
  Population Apoptotic (%): 27% and 50%
  Population Fragmented Nuclei (%): 9%
  Population Healthy Nuclei (%): 77% and 72%
  Population Hoechst High Intensity Objects (%): 6% and 15%
  Population Membrane Permeable-Phenotype (%): 0%
  Population Mitochondria Different-Phenotype (%): 34% and 48%
  Population Mitotic Cells (%): 72% and 50%
  Population Normal (%): 93% and 84%
  Population Pyknosed Nuclei (%): 12% and 17%
  Population Tubulin-Different-Phenotype (%): 21% and 16%
  Total Cell Count: 491 and 371
HEK-293T; [5]
  Population Apoptotic (%): 32% and 27%
  Population Fragmented Nuclei (%): 14% and 11%
  Population Healthy Nuclei (%): 77% and 82%
  Population Hoechst High Intensity Objects (%): 3% and 4%
  Population Membrane Permeable-Phenotype (%): 1% and 0%
  Population Mitochondria Different-Phenotype (%): 18% and 26%
  Population Mitotic Cells (%): 67% and 72%
  Population Normal (%): 96% and 95%
  Population Pyknosed Nuclei (%): 8% and 6%
  Population Tubulin-Different-Phenotype (%): 13% and 12%
  Total Cell Count: 773 and 636
HEK-293T; [6]
  Population Apoptotic (%): 29% and 48%
  Population Fragmented Nuclei (%): 15% and 14%
  Population Healthy Nuclei (%): 76% and 78%
  Population Hoechst High Intensity Objects (%): 3% and 4%
  Population Membrane Permeable-Phenotype (%): 0%
  Population Mitochondria Different-Phenotype (%): 17% and 28%
  Population Mitotic Cells (%): 70% and 51%
  Population Normal (%): 96% and 95%
  Population Pyknosed Nuclei (%): 7% and 6%
  Population Tubulin-Different-Phenotype (%): 11% and 14%
  Total Cell Count: 700 and 531
U2OS; [1]
  Population Apoptotic (%): 70% and 75%
  Population Fragmented Nuclei (%): 25% and 15%
  Population Healthy Nuclei (%): 61% and 74%
  Population Hoechst High Intensity Objects (%): 2%
  Population Membrane Permeable-Phenotype (%): 5%
  Population Mitochondria Different-Phenotype (%): 0% and 5%
  Population Mitotic Cells (%): 29% and 25%
  Population Normal (%): 97%
  Population Pyknosed Nuclei (%): 12% and 10%
  Population Tubulin-Different-Phenotype (%): 3%
  Total Cell Count: 195 and 122
U2OS; [2]
  Population Apoptotic (%): 86% and 88%
  Population Fragmented Nuclei (%): 33% and 13%
  Population Healthy Nuclei (%): 59% and 78%
  Population Hoechst High Intensity Objects (%): 0% and 1%
  Population Membrane Permeable-Phenotype (%): 7%
  Population Mitochondria Different-Phenotype (%): 0% and 5%
  Population Mitotic Cells (%): 13% and 11%
  Population Normal (%): 99% and 98%
  Population Pyknosed Nuclei (%): 7%
  Population Tubulin-Different-Phenotype (%): 1% and 3%
  Total Cell Count: 212 and 119
U2OS; [3]
  Population Apoptotic (%): 73% and 57%
  Population Fragmented Nuclei (%): 24% and 16%
  Population Healthy Nuclei (%): 66% and 74%
  Population Hoechst High Intensity Objects (%): 1% and 2%
  Population Membrane Permeable-Phenotype (%): 4% and 5%
  Population Mitochondria Different-Phenotype (%): 1% and 5%
  Population Mitotic Cells (%): 26% and 42%
  Population Normal (%): 98% and 97%
  Population Pyknosed Nuclei (%): 8% and 9%
  Population Tubulin-Different-Phenotype (%): 2%
  Total Cell Count: 261 and 146
U2OS; [4]
  Population Apoptotic (%): 78% and 75%
  Population Fragmented Nuclei (%): 30% and 16%
  Population Healthy Nuclei (%): 61% and 80%
  Population Hoechst High Intensity Objects (%): 0% and 2%
  Population Membrane Permeable-Phenotype (%): 8% and 5%
  Population Mitochondria Different-Phenotype (%): 2% and 4%
  Population Mitotic Cells (%): 21% and 25%
  Population Normal (%): 99% and 97%
  Population Pyknosed Nuclei (%): 8% and 2%
  Population Tubulin-Different-Phenotype (%): 2% and 3%
  Total Cell Count: 237 and 148
U2OS; [5]
  Population Apoptotic (%): 84% and 76%
  Population Fragmented Nuclei (%): 19% and 18%
  Population Healthy Nuclei (%): 71% and 72%
  Population Hoechst High Intensity Objects (%): 1% and 6%
  Population Membrane Permeable-Phenotype (%): 1% and 4%
  Population Mitochondria Different-Phenotype (%): 1% and 2%
  Population Mitotic Cells (%): 15% and 23%
  Population Normal (%): 98% and 93%
  Population Pyknosed Nuclei (%): 9% and 8%
  Population Tubulin-Different-Phenotype (%): 1% and 2%
  Total Cell Count: 362 and 207
U2OS; [6]
  Population Apoptotic (%): 90% and 76%
  Population Fragmented Nuclei (%): 26% and 12%
  Population Healthy Nuclei (%): 66% and 79%
  Population Hoechst High Intensity Objects (%): 1%
  Population Membrane Permeable-Phenotype (%): 5% and 3%
  Population Mitochondria Different-Phenotype (%): 1%
  Population Mitotic Cells (%): 9% and 23%
  Population Normal (%): 98%
  Population Pyknosed Nuclei (%): 6% and 8%
  Population Tubulin-Different-Phenotype (%): 2%
  Total Cell Count: 321 and 210
Fibroblast; [1]
  Population Apoptotic (%): 56% and 37%
  Population Fragmented Nuclei (%): 16% and 26%
  Population Healthy Nuclei (%): 67% and 50%
  Population Hoechst High Intensity Objects (%): 5% and 3%
  Population Membrane Permeable-Phenotype (%): 0% and 6%
  Population Mitochondria Different-Phenotype (%): 2% and 3%
  Population Mitotic Cells (%): 43% and 62%
  Population Normal (%): 94% and 96%
  Population Pyknosed Nuclei (%): 16% and 23%
  Population Tubulin-Different-Phenotype (%): 23% and 33%
  Total Cell Count: 193 and 131
Fibroblast; [2]
  Population Apoptotic (%): 33% and 41%
  Population Fragmented Nuclei (%): 23% and 41%
  Population Healthy Nuclei (%): 60% and 38%
  Population Hoechst High Intensity Objects (%): 4% and 1%
  Population Membrane Permeable-Phenotype (%): 3%
  Population Mitochondria Different-Phenotype (%): 5% and 15%
  Population Mitotic Cells (%): 66% and 58%
  Population Normal (%): 95% and 98%
  Population Pyknosed Nuclei (%): 15% and 20%
  Population Tubulin-Different-Phenotype (%): 23% and 57%
  Total Cell Count: 158 and 86
Fibroblast; [3]
  Population Apoptotic (%): 52% and 36%
  Population Fragmented Nuclei (%): 17% and 31%
  Population Healthy Nuclei (%): 69% and 41%
  Population Hoechst High Intensity Objects (%): 3% and 4%
  Population Membrane Permeable-Phenotype (%): 0% and 2%
  Population Mitochondria Different-Phenotype (%): 2% and 0%
  Population Mitotic Cells (%): 47% and 63%
  Population Normal (%): 96% and 95%
  Population Pyknosed Nuclei (%): 12% and 27%
  Population Tubulin-Different-Phenotype (%): 21% and 31%
  Total Cell Count: 190 and 114
Fibroblast; [4]
  Population Apoptotic (%): 47% and 64%
  Population Fragmented Nuclei (%): 19% and 45%
  Population Healthy Nuclei (%): 64% and 32%
  Population Hoechst High Intensity Objects (%): 3%
  Population Membrane Permeable-Phenotype (%): 0%
  Population Mitochondria Different-Phenotype (%): 2% and 7%
  Population Mitotic Cells (%): 52% and 35%
  Population Normal (%): 96%
  Population Pyknosed Nuclei (%): 15% and 21%
  Population Tubulin-Different-Phenotype (%): 22% and 50%
  Total Cell Count: 153 and 82
Fibroblast; [5]
  Population Apoptotic (%): 71% and 39%
  Population Fragmented Nuclei (%): 14% and 30%
  Population Healthy Nuclei (%): 72% and 48%
  Population Hoechst High Intensity Objects (%): 9% and 3%
  Population Membrane Permeable-Phenotype (%): 0% and 9%
  Population Mitochondria Different-Phenotype (%): 1%
  Population Mitotic Cells (%): 28% and 60%
  Population Normal (%): 90% and 96%
  Population Pyknosed Nuclei (%): 13% and 20%
  Population Tubulin-Different-Phenotype (%): 23% and 56%
  Total Cell Count: 178 and 114
Fibroblast; [6]
  Population Apoptotic (%): 55% and 45%
  Population Fragmented Nuclei (%): 26% and 49%
  Population Healthy Nuclei (%): 61% and 36%
  Population Hoechst High Intensity Objects (%): 6% and 2%
  Population Membrane Permeable-Phenotype (%): 2% and 3%
  Population Mitotic Cells (%): 44% and 54%
  Population Normal (%): 93% and 97%
  Population Pyknosed Nuclei (%): 11% and 13%
  Population Tubulin-Different-Phenotype (%): 29% and 51%
  Total Cell Count: 164 and 81
